The source of these data is publication PMC9907071 (Proceedings of the National Academy of Sciences of the …, 2022).

Data set [1] relates to A. baumannii HUMC1 (CR-XDR). In words: Antimicrobial susceptibility testing in MM. It counts as cell-based, Acinetobacter baumannii. As to conditions: for EC50 / MIC: Acinetobacter baumannii, 24 h; for EC50: read-out: HUMC EC50.
The target of data set [2] is T1, HsDHODH (Homo sapiens, UniProt Q02127). As to conditions: read-out: HsDHODH IC50; previously reported; ref [25], [27]; cited from earlier work.
For the next data set, the target named is T2, AbDHODH (Acinetobacter baumannii, UniProt B7GZW7).
T2 sequence (B7GZW7 1-334): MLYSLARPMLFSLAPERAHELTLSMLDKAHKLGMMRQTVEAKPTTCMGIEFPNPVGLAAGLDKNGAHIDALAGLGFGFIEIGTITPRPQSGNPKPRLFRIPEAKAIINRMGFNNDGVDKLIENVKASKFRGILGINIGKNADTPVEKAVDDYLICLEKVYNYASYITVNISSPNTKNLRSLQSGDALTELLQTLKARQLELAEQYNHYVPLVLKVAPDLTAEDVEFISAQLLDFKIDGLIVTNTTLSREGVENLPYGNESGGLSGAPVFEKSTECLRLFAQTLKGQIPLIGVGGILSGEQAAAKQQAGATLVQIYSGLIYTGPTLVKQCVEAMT
Put plainly: AbDHODH steady-state rate assay. The class given is biochemical.

The next data set has as its system A. baumannii AB307-0294. Put plainly: Antimicrobial susceptibility testing in MM. It counts as cell-based, Acinetobacter baumannii. The note with it: for EC50: Acinetobacter baumannii, AB3070294, 24 h, read-out: AB307 EC50; for uracil rescue of growth: AB307, 0.2 mM uracil; for cidal or static activity by CFU vs initial inoculum: AB307 and HUMC1, DSM186 at >1 µg/mL, DSM161 at highest concentrations assessed.

In data set [3] the test system is A. baumannii AB307-0294 isolates. In words: Susceptibility of AB307-0294 isolates recovered from DSM161-treated mice. The class given is cell-based, Acinetobacter baumannii. The note with it: eight independent colonies of AB307 from three animals. In outline:
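Neutropenic BALB/c mice were infected in the thigh with AB307 and given test compound orally at 100 mg/kg at 0 and 12 h. Eight independent colonies were recovered from three sites in three animals and retested. MIC was determined by CFU at 24 h in MM, defined as growth within ± ½ log of the starting inoculum.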

Data set [4] deals with A. baumannii AB307. Put plainly: Time-kill assay. The class given is cell-based, Acinetobacter baumannii. As to conditions: DSM186 1 µg/mL, DSM161 17.5 µg/mL, meropenem 1 µg/mL. In outline:
(§1)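 Time-kill assays were run in pyrimidine-deficient MM at a fixed compound concentration: 1 µg/mL (2.9 µM) or 17.5 µg/mL (50 µM). Untreated and meropenem 1 µg/mL (2.6 µM) comparators were included. CFU was enumerated over time against the starting inoculum. Data are mean ± SEM of 2–4 independent studies, each with 2–5 technical replicates.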

Another data set has as its system A. baumannii AB307ΔpyrD. Put plainly: Time-kill assay. The class given is cell-based, Acinetobacter baumannii. As to conditions: pyrimidine-deficient medium.
The test system of another data set is A. baumannii LAC-4 (MDR). In words: Antimicrobial susceptibility testing in MM. It counts as cell-based. The note with it: Acinetobacter baumannii, 24 h; for EC50: read-out: LAC-4 EC50; for MIC: read-out: LAC-4 MIC. The procedure, abridged: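 Overnight (18 h) cultures in minimal medium (MM) plus casamino acids were diluted 1:1,000 and titred on LB plates. Test compound (in DMSO) was added at various concentrations, giving about 5 × 10^5 CFU/mL final. Medium-only and DMSO wells served as controls. Plates were shaken at 37 °C for 24 h, reading Å600 every 15 min. […] There were 2–4 technical replicates per concentration, and results are mean ± SEM of multiple independent studies.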

Data set [5] can be described thus: Microsomal stability. It counts as in vitro ADME. The note with it: mouse microsomes.
The subject of data set [6] is A. baumannii AB307. Put plainly: Efflux and permeability assay. It counts as cell-based, Acinetobacter baumannii. As to conditions: DSM186 0.015 µg/mL.
The next data set relates to A. baumannii HUMC1. In words: Time-kill assay. The class given is cell-based, Acinetobacter baumannii. As to conditions: DSM186 1 µg/mL, meropenem 1 µg/mL. The procedure, abridged:
as §1

Another data set concerns A. baumannii strains. In words: DSM186 on a panel of A. baumannii strains. The class given is cell-based, Acinetobacter baumannii. The note with it: for MIC: Acinetobacter baumannii.
Data set [7] addresses T1, HsDHODH. In words: biochemical.
Data set [8] in a line: Microsomal stability. It counts as in vitro ADME. The note with it: human liver microsomes. Background: Microsomes from liver hold many membrane-bound enzymes, among them those of drug oxidation.
[9] abbreviates: read-out: MIC as measured by CFU.

What is called EC50 is the concentration needed to bring the measured effect to its halfway point. The IC50 is the midpoint of a concentration-inhibition curve.

≈ marks a conversion by molar mass, not a printed value. Where “and” joins values, the source holds several entries; their conditions need not be identical. Equal entries are not always repeated. Where two headings read alike, the source gives them in different places. Where only a bound is given, the exact number is not on record here.

T1 sequence (Q02127 whole entry): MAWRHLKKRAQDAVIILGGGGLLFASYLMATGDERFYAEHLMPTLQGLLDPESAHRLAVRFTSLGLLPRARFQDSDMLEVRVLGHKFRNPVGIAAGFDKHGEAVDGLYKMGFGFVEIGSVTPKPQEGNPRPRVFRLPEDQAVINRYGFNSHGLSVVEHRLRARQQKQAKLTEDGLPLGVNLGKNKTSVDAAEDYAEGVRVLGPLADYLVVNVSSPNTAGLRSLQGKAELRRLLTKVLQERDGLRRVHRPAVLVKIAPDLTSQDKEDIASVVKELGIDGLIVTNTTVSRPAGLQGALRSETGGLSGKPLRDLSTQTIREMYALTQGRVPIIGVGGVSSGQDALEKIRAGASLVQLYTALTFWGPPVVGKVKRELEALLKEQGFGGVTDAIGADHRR

For `Cc1cc(Nc2ccc(C(F)(F)F)c(F)c2)n2ncnc2n1` [DSM125], the EC50 in data set [1] is 34 µM; with A. baumannii AB307-0294, 9600 nM. Further, the MIC in data set [1] (read-out: HUMC MIC) is 51 µM and 16 µg/mL. Besides, the values for the IC50 at HsDHODH [2] and at AbDHODH were above 100 µM and 910 ± 70 nM, respectively.

In the case of `Cc1cc(Nc2ccc(S(F)(F)(F)(F)F)cc2)n2ncnc2n1` [DSM161], in data set [3], the “change in MIC (by CFU) of colonies recovered from treated animals” value is on record as “no change in MIC”. The “time-kill: CFU over time vs starting inoculum” value in the data set on A. baumannii AB307 [4] is reported as “decreased below the starting inoculum”. In addition, in the data set with A. baumannii AB307ΔpyrD, the “time-kill: killing of DHODH deletion mutant” value was “neither DSM186 nor DSM161 caused increased killing”. Further, the EC50 is 4400 ± 470 nM in the data set with A. baumannii LAC-4 (MDR), 8.4 ± 0.85 µM in data set [1] and 1400 ± 300 nM with A. baumannii AB307-0294. Further, the MIC in the data set on A. baumannii LAC-4 (MDR) is 25 µM and 8.8 µg/mL; in data set [1] (read-out: HUMC MIC), 25 µM and 8.8 µg/mL; in data set [1] (setting [9]) it was 50 µM and 17.5 µg/mL. Further, in [1] (HUMC1 and LAC-4 vs AB307), the “fold difference in potency, drug-resistant strains vs drug-sensitive AB307” value is reported as 3–6 fold. Moreover, the IC50 on HsDHODH [2] was above 100 µM; at AbDHODH, 300 ± 110 nM. Moreover, in the data set on A. baumannii AB307-0294, the “uracil rescue of growth” value was “uracil rescue was also demonstrated”. Moreover, in the data set on A. baumannii AB307-0294, the “cidal or static activity by CFU vs initial inoculum” value was “bacteriostatic”. Also, the “fold MIC by CFU higher than MIC by absorbance assay” value in the data set with A. baumannii AB307-0294 (both strains (AB307, HUMC1)) is reported as 10 fold.

On to `Cc1cc(Nc2ccc(S(F)(F)(F)(F)F)cc2)n2ccnc2n1` [DSM186], for which the metabolic stability entry in “Microsomal stability [5]” is listed as “less stable”; in “Microsomal stability [8]”, “metabolically stable”. In the data set on A. baumannii AB307 [6], the “effect of combination of PAβN and PMBN on activity” value is recorded as “less active than PMBN alone”. In the data set with A. baumannii AB307 [6] (PAβN 70 µg/mL), the “effect of efflux inhibitor PAβN on activity” value is on record as “somewhat increased the activity”. The “effect of permeability-increasing agent PMBN on activity” value in the data set with A. baumannii AB307 [6] (PMBN 64 µg/mL) is “somewhat increased the activity”. Also, the “time-kill: CFU over time vs starting inoculum” value with A. baumannii AB307 [4] and in the data set with A. baumannii HUMC1 was “decreased below the starting inoculum” throughout. The “time-kill: killing of DHODH deletion mutant” value with A. baumannii AB307ΔpyrD is “neither DSM186 nor DSM161 caused increased killing”. In addition, the EC50 stood at 170 ± 33 nM with A. baumannii LAC-4 (MDR), 0.17 ± 0.0033 µM in data set [1] and 53 ± 8.2 nM in the data set on A. baumannii AB307-0294. The MIC in the data set with A. baumannii LAC-4 (MDR) is 1.3 µM and 0.45 µg/mL; with A. baumannii strains (read-out: MIC assessed by Å600) it was 0.11 to 1.09 µg/mL (≈ 0.314 to 3.11 µM); in the data set on A. baumannii strains (read-out: minimal inhibitory concentration), at most 1 µg/mL; in [1] (read-out: HUMC MIC), 0.78 µM and 0.27 µg/mL; in [1] (setting [9]), 1.6 µM and 0.55 µg/mL. The “concentration inhibiting growth by CFU” value in the data set on A. baumannii strains (17/23 strains, relative to starting inoculum (± ½ log) at 24 h) was 1 µg/mL and 2.9 µM; in the data set on A. baumannii strains (remaining six strains), 2 µg/mL and 5.8 µM. Moreover, the “activity across strains tested” value with A. baumannii strains (30 strains including 12 CR-XDR isolates) is “active against all the 30 strains tested”. The “uracil rescue of growth” value is on record as “rescued by the addition of uracil” in [1] (HUMC1, 0.2 mM uracil) and “rescued by the addition of uracil” in the data set with A. baumannii AB307-0294. The IC50 on AbDHODH was 28 ± 3.8 nM; at HsDHODH [7] it was above 100 µM. In the data set on A. baumannii AB307-0294, the “cidal or static activity by CFU vs initial inoculum” value is “cidal activity”.

In turn, `Cc1cc(Nc2ccc3c(c2)CCCC3)n2ccnc2n1` [DSM187] displayed a concentration for half-maximal inhibition (IC50) at AbDHODH of 170 nM.

With `Cc1cc(Nc2ccc(C(F)(F)F)cc2)c2ccccc2n1` [DSM250], the EC50 with A. baumannii LAC-4 (MDR) stood at 1600 nM; in the data set with A. baumannii AB307-0294, 380 ± 140 nM. In addition, the MIC with A. baumannii LAC-4 (MDR) is 12.5 µM and 3.8 µg/mL. The concentration for half-maximal inhibition (IC50) is 85 ± 15 nM against AbDHODH and above 100 µM on HsDHODH [7]. In addition, the “concentrations showing some off-target activity” value with A. baumannii AB307-0294 (AB307, uracil rescue study) is “above 10 µM”. Besides, in the data set with A. baumannii AB307-0294, the “uracil rescue of growth” value is reported as “uracil rescue was also demonstrated”.

On AbDHODH, `Cc1cc(Nc2ccc(S(F)(F)(F)(F)F)cc2)n2nc(C(C)(F)F)nc2n1` [DSM265] yielded an IC50 of 590 ± 160 nM. In the data set with A. baumannii AB307-0294, the “uracil rescue of growth” value is on record as “uracil rescue was also demonstrated” and the EC50 turned out to be 2700 ± 210 nM.

As to `C[C@@H](O)[C@H]1C(=O)N2C(C(=O)O)=C(S[C@@H]3CN[C@H](C(=O)N(C)C)C3)[C@H](C)[C@H]12` [meropenem, reference compound], the “time-kill: CFU over time vs starting inoculum” value in the data set with A. baumannii AB307 [4] is reported as “decreased below the starting inoculum”.
